Test system: HEK-293T
Assay: Multiplex assay against HEK293T;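 on Population Tubulin-Different-Phenotype (%): share of the cells with healthy nuclei that show this phenotype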
Assay type: toxicity, cell-based
Conditions: human
Outline: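 On a CQ1 microscope at 37°C and 5% CO2, live cells were imaged after compound addition. They had been stained at seeding with Hoechst33342, BioTracker Green Microtubule Cytoskeleton Dye, MitoTracker Red and Annexin V Alexa Fluor 680. CellPathfinder machine-learning gating assigned cells to Hoechst high-intensity objects or normal cells, normal cells to healthy, pyknosed or fragmented nuclei, and pyknosed cells to mitotic or apoptotic. Tubulin, mitochondrial-mass and membrane-permeability phenotypes are per cents of healthy-nucleus cells.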

[1] = 12 h, 1 µM, compound concentration 1 uM, replicate 1
[2] = 12 h, 1 µM, compound concentration 1 uM, replicate 2
[3] = 12 h, 10 µM, compound concentration 10 uM, replicate 1
[4] = 12 h, 10 µM, compound concentration 10 uM, replicate 2
[5] = 24 h, 1 µM, compound concentration 1 uM, replicate 1
[6] = 24 h, 1 µM, compound concentration 1 uM, replicate 2
[7] = 24 h, 10 µM, compound concentration 10 uM, replicate 1
[8] = 24 h, 10 µM, compound concentration 10 uM, replicate 2
[9] = 48 h, 1 µM, compound concentration 1 uM, replicate 1
[10] = 48 h, 1 µM, compound concentration 1 uM, replicate 2
[11] = 48 h, 10 µM, compound concentration 10 uM, replicate 1
[12] = 48 h, 10 µM, compound concentration 10 uM, replicate 2

For `CCC(=O)O[C@]1(C(=O)SCF)[C@H](C)C[C@H]2[C@@H]3C[C@H](F)C4=CC(=O)C=C[C@]4(C)[C@@]3(F)[C@@H](O)C[C@@]21C` [FLUTICASONE PROPIONATE], the “Population Apoptotic (%)” value [1] was 51%, the “Population Fragmented Nuclei (%)” value [1] was 10% and the “Population Healthy Nuclei (%)” value [1] was 33%. The “Population Hoechst High Intensity Objects (%)” value [1] was 11%, the “Population Membrane Permeable-Phenotype (%)” value [1] was 0% and the “Population Mitochondria Different-Phenotype (%)” value [1] was 87%. The “Population Mitotic Cells (%)” value [1] was 48%, the “Population Normal (%)” value [1] was 88% and the “Population Pyknosed Nuclei (%)” value [1] was 56%. The “Population Tubulin-Different-Phenotype (%)” value [1] was 52%, the “Total Cell Count” value [1] was 253 and the “Population Apoptotic (%)” value [2] was 9%. The “Population Fragmented Nuclei (%)” value [2] was 4%, the “Population Healthy Nuclei (%)” value [2] was 46% and the “Population Hoechst High Intensity Objects (%)” value [2] was 2%. The “Population Membrane Permeable-Phenotype (%)” value [2] was 7%, the “Population Mitochondria Different-Phenotype (%)” value [2] was 13% and the “Population Mitotic Cells (%)” value [2] was 90%. The “Population Normal (%)” value [2] was 97%, the “Population Pyknosed Nuclei (%)” value [2] was 48% and the “Population Tubulin-Different-Phenotype (%)” value [2] was 19%. The “Total Cell Count” value [2] was 273, the “Population Apoptotic (%)” value [3] was 68% and the “Population Fragmented Nuclei (%)” value [3] was 11%. For the same molecule, the “Population Healthy Nuclei (%)” value [3] was 32%, the “Population Hoechst High Intensity Objects (%)” value [3] was 15% and the “Population Membrane Permeable-Phenotype (%)” value [3] was 1%. The “Population Mitochondria Different-Phenotype (%)” value [3] was 89%, the “Population Mitotic Cells (%)” value [3] was 31% and the “Population Normal (%)” value [3] was 84%. The “Population Pyknosed Nuclei (%)” value [3] was 56%, the “Population Tubulin-Different-Phenotype (%)” value [3] was 78% and the “Total Cell Count” value [3] was 203. The “Population Apoptotic (%)” value [4] was 25%, the “Population Fragmented Nuclei (%)” value [4] was 4% and the “Population Healthy Nuclei (%)” value [4] was 27%. For the same molecule, the “Population Hoechst High Intensity Objects (%)” value [4] was 6%, the “Population Membrane Permeable-Phenotype (%)” value [4] was 8% and the “Population Mitochondria Different-Phenotype (%)” value [4] was 54%. The “Population Mitotic Cells (%)” value [4] was 74%, the “Population Normal (%)” value [4] was 93% and the “Population Pyknosed Nuclei (%)” value [4] was 68%. The “Population Tubulin-Different-Phenotype (%)” value [4] was 60%, the “Total Cell Count” value [4] was 187 and the “Population Apoptotic (%)” value [5] was 59%. For the same molecule, the “Population Fragmented Nuclei (%)” value [5] was 10%, the “Population Healthy Nuclei (%)” value [5] was 41% and the “Population Hoechst High Intensity Objects (%)” value [5] was 17%. The “Population Membrane Permeable-Phenotype (%)” value [5] was 6%, the “Population Mitochondria Different-Phenotype (%)” value [5] was 68% and the “Population Mitotic Cells (%)” value [5] was 40%. The “Population Normal (%)” value [5] was 82%, the “Population Pyknosed Nuclei (%)” value [5] was 48% and the “Population Tubulin-Different-Phenotype (%)” value [5] was 40%. For the same molecule, the “Total Cell Count” value [5] was 273, the “Population Apoptotic (%)” value [6] was 7% and the “Population Fragmented Nuclei (%)” value [6] was 3%. The “Population Healthy Nuclei (%)” value [6] was 67%, the “Population Hoechst High Intensity Objects (%)” value [6] was 1% and the “Population Mitochondria Different-Phenotype (%)” value [6] was 12%. The “Population Mitotic Cells (%)” value [6] was 92%, the “Population Normal (%)” value [6] was 98% and the “Population Pyknosed Nuclei (%)” value [6] was 29%. For the same molecule, the “Population Tubulin-Different-Phenotype (%)” value [6] was 22%, the “Total Cell Count” value [6] was 322 and the “Population Apoptotic (%)” value [7] was 61%. For the same molecule, the “Population Fragmented Nuclei (%)” value [7] was 15%, the “Population Healthy Nuclei (%)” value [7] was 33% and the “Population Hoechst High Intensity Objects (%)” value [7] was 15%. For the same molecule, the “Population Membrane Permeable-Phenotype (%)” value [7] was 0%, the “Population Mitochondria Different-Phenotype (%)” value [7] was 80% and the “Population Mitotic Cells (%)” value [7] was 38%. For the same molecule, the “Population Normal (%)” value [7] was 84%, the “Population Pyknosed Nuclei (%)” value [7] was 50% and the “Population Tubulin-Different-Phenotype (%)” value [7] was 67%. For the same molecule, the “Total Cell Count” value [7] was 237, the “Population Apoptotic (%)” value [8] was 44% and the “Population Fragmented Nuclei (%)” value [8] was 11%. For the same molecule, the “Population Healthy Nuclei (%)” value [8] was 44%, the “Population Hoechst High Intensity Objects (%)” value [8] was 3% and the “Population Membrane Permeable-Phenotype (%)” value [8] was 8%. The “Population Mitochondria Different-Phenotype (%)” value [8] was 43%, the “Population Mitotic Cells (%)” value [8] was 55% and the “Population Normal (%)” value [8] was 96%. The “Population Pyknosed Nuclei (%)” value [8] was 44%, the “Population Tubulin-Different-Phenotype (%)” value [8] was 53% and the “Total Cell Count” value [8] was 226. The “Population Apoptotic (%)” value [9] was 50%, the “Population Fragmented Nuclei (%)” value [9] was 14% and the “Population Healthy Nuclei (%)” value [9] was 50%. For the same molecule, the “Population Hoechst High Intensity Objects (%)” value [9] was 14%, the “Population Membrane Permeable-Phenotype (%)” value [9] was 2% and the “Population Mitochondria Different-Phenotype (%)” value [9] was 34%. For the same molecule, the “Population Mitotic Cells (%)” value [9] was 50%, the “Population Normal (%)” value [9] was 85% and the “Population Pyknosed Nuclei (%)” value [9] was 35%. The “Population Tubulin-Different-Phenotype (%)” value [9] was 28%, the “Total Cell Count” value [9] was 348 and the “Population Apoptotic (%)” value [10] was 9%. The “Population Fragmented Nuclei (%)” value [10] was 4%, the “Population Healthy Nuclei (%)” value [10] was 81% and the “Population Hoechst High Intensity Objects (%)” value [10] was 2%. The “Population Membrane Permeable-Phenotype (%)” value [10] was 5%, the “Population Mitochondria Different-Phenotype (%)” value [10] was 3% and the “Population Mitotic Cells (%)” value [10] was 90%. For the same molecule, the “Population Normal (%)” value [10] was 97%, the “Population Pyknosed Nuclei (%)” value [10] was 13% and the “Population Tubulin-Different-Phenotype (%)” value [10] was 23%. For the same molecule, the “Total Cell Count” value [10] was 621, the “Population Apoptotic (%)” value [11] was 67% and the “Population Fragmented Nuclei (%)” value [11] was 15%. The “Population Healthy Nuclei (%)” value [11] was 51%, the “Population Hoechst High Intensity Objects (%)” value [11] was 12% and the “Population Membrane Permeable-Phenotype (%)” value [11] was 10%. The “Population Mitochondria Different-Phenotype (%)” value [11] was 60%, the “Population Mitotic Cells (%)” value [11] was 32% and the “Population Normal (%)” value [11] was 87%. For the same molecule, the “Population Pyknosed Nuclei (%)” value [11] was 33%, the “Population Tubulin-Different-Phenotype (%)” value [11] was 55% and the “Total Cell Count” value [11] was 278. For the same molecule, the “Population Apoptotic (%)” value [12] was 28%, the “Population Fragmented Nuclei (%)” value [12] was 7% and the “Population Healthy Nuclei (%)” value [12] was 74%. The “Population Hoechst High Intensity Objects (%)” value [12] was 5%, the “Population Membrane Permeable-Phenotype (%)” value [12] was 9% and the “Population Mitochondria Different-Phenotype (%)” value [12] was 22%. For the same molecule, the “Population Mitotic Cells (%)” value [12] was 71%, the “Population Normal (%)” value [12] was 94% and the “Population Pyknosed Nuclei (%)” value [12] was 18%. For the same molecule, the “Population Tubulin-Different-Phenotype (%)” value [12] was 52% and the “Total Cell Count” value [12] was 330.

From ChEMBL document CHEMBL4689842, “EUbOPEN Chemogenomics Library wave 1” (2021)
